The results in this text go back to ChEMBL document CHEMBL2062433, “Synthesis and antiviral activity of substituted bisaryl amide compounds as novel influenza virus inhibitors” (Eur J Med Chem, 2012).

SMILES strings stand for the structures.

Series [1] can be described thus: Cytotoxicity against MDCK cells incubated for 48 hrs by CPE method. The conditions noted are these: dog, read-out: TC50. In kind it is cell-based, Canis lupus familiaris. Summed up:
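MDCK cells seeded at 2.5 × 10^4 per well and grown 24 h, then exposed to various compound concentrations for 48 h at 37 °C in 5% CO2. Toxicity scored by CPE observation. TC50 calculated by Reed and Muench; values are averages of three independent assays.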

Series [2] concerns Influenza A virus. Nature of the series: Antiviral activity against Influenza A virus (A/Guangdong-Luohu/219/2006(H1N1)) infected in MDCK cells assessed as inhibition of virus-induced cytopathic effect. The class given is functional, organism-based. Summed up: (§1)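 Confluent MDCK monolayers infected with 100 TCID50 of virus; 2 h adsorption at 37 °C, PBS wash, then maintenance medium at 37 °C with or without serial compound concentrations. CPE scored once virus control wells reached grade 4. IC50 calculated by Reed and Muench; values are averages of three independent assays.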
(In general: Damage to the host cells serves as the signal in cytopathic effect assays.)

The nature of series [3]: Selectivity index, ratio of TC50 for MDCK cells to IC50 for Influenza A virus (A/Guangdong-Luohu/219/2006(H1N1)). In kind it is toxicity, cell-based. The note with it: dog, read-out: Selectivity Index. The method, boiled down:
(§2)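 SI is TC50 divided by IC50. TC50 comes from uninfected MDCK cells after 48 h of compound exposure, scored by CPE. IC50 comes from MDCK cells infected with 100 TCID50 and scored for CPE when virus controls reached grade 4. Both values calculated by Reed and Muench.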

Another series concerns Influenza B virus. As to the kind of experiment: Antiviral activity against Influenza B virus (strain B/Jifang/13/97) infected in MDCK cells assessed as inhibition of virus-induced cytopathic effect. In kind it is functional, organism-based.
Series [4] concerns Influenza A virus. Nature of the series: Antiviral activity against Influenza A virus (A/Tianjin-Jinnan/15/2009(H1N1)) infected in MDCK cells assessed as inhibition of virus-induced cytopathic effect. In kind it is functional, organism-based. The method, boiled down: as §1
Series [5] can be described thus: Selectivity index, ratio of TC50 for MDCK cells to IC50 for Influenza B virus (strain B/Jifang/13/97). The class given is toxicity, cell-based. The conditions noted are these: dog, read-out: Selectivity Index.
Series [6] in a line: Selectivity index, ratio of TC50 for MDCK cells to IC50 for Influenza A virus (A/Tianjin-Jinnan/15/2009(H1N1)). In kind it is toxicity, cell-based. The conditions noted are these: dog, read-out: Selectivity Index. The method, boiled down:
as §2

Regarding `CCC(=O)Nc1cc(C(=O)Oc2ccccc2)ccc1OC`, in series [1], the CC50 at 48 h came to 464 µM. In addition, the IC50 (as a rule, the midpoint of a concentration-inhibition curve) in the series with Influenza A virus [2] is 223 µM. The selectivity ratio in series [3] came to 2.1.

As to `CCC(=O)Nc1cc(C(=O)Nc2ccccc2)ccc1OC`, the CC50 at 48 h in series [1] is more than 670 µM. The IC50 in the series on Influenza A virus [2] was 43 µM; in the series on Influenza B virus, more than 224 µM; in the series with Influenza A virus [4] it was more than 224 µM. Also, the selectivity ratio in series [3] is more than 15.6.

Consider `CCC(=O)Nc1cc(C(=O)Nc2ccc(C)cc2)ccc1OC`, for which the CC50 at 48 h in series [1] came to 162 µM. Moreover, the IC50 is 23.7 µM with Influenza A virus [2], more than 23.7 µM in the series on Influenza B virus and more than 23.7 µM with Influenza A virus [4]. Further, in series [3], the selectivity ratio worked out at 6.8.

Regarding `CCC(=O)Nc1cc(C(=O)Nc2ccc(Br)cc2)ccc1OC`, in series [1], the CC50 at 48 h amounted to 90.4 µM. Also, in the series with Influenza A virus [2], the 50% inhibitory concentration (IC50) is more than 17.6 µM.

With `CCC(=O)Nc1cc(C(=O)Nc2cccc(Cl)c2)ccc1OC`, the CC50 at 48 h in series [1] came to 602 µM. In addition, the IC50 in the series with Influenza A virus [2] was more than 66.9 µM.

`CCC(=O)Nc1cc(C(=O)Nc2cccc(SC)c2)ccc1OC`: the CC50 at 48 h in series [1] is 324 µM. In addition, the IC50 in the series with Influenza A virus [2] was more than 63 µM.

As for `CCC(=O)Nc1cc(C(=O)NC2CCCCC2)ccc1OC`, the CC50 at 48 h in series [1] amounted to 510 µM. Also, the IC50 in the series with Influenza A virus [2] stood at 73 µM. Moreover, in series [3], the selectivity ratio was found to be 6.9.

Consider `CCC(=O)Nc1cc(C(=O)NC2CCC2)ccc1OC`, for which the CC50 at 48 h in series [1] was more than 724 µM. Besides, the 50% inhibitory concentration (IC50) with Influenza A virus [2] is 59 µM; in the series with Influenza B virus, more than 241 µM; with Influenza A virus [4], more than 241 µM. Moreover, the selectivity ratio in series [3] was more than 12.3.

As for `CCC(=O)Nc1cc(C(=O)Nc2nccs2)ccc1OC`, in series [1], the CC50 at 48 h is more than 655 µM. In addition, the values for the IC50 with Influenza A virus [2], in the series on Influenza B virus and in the series on Influenza A virus [4] were 35 µM, 126 µM and 93.8 µM, respectively. The results for the selectivity ratio in series [3], in series [5] and in series [6] were more than 18.7, more than 5.2 and 6.9, respectively.

`COc1ccc(C(=O)Nc2ccccc2)cc1NC(=O)C(C)Cl` (centres undefined): the CC50 at 48 h in series [1] is 200 µM. Also, the IC50 with Influenza A virus [2] was 17.3 µM; with Influenza B virus it was more than 22.3 µM; with Influenza A virus [4], more than 22.3 µM. The selectivity ratio in series [3] came out at 11.6.

With `COc1ccc(C(=O)Nc2ccccc2)cc1NC(C)=O`, the CC50 at 48 h in series [1] is more than 704 µM. For the same molecule, the IC50 with Influenza A virus [2] is 113 µM. In series [3], the selectivity ratio is more than 6.2.

As for `COc1ccc(C(=O)Nc2ccccc2)cc1NC(=O)c1ccccc1`, the CC50 at 48 h in series [1] was 192 µM. Further, the figures for the 50% inhibitory concentration (IC50) with Influenza A virus [2], in the series on Influenza B virus and in the series with Influenza A virus [4] were 12.5 µM, 21.4 µM and 9.2 µM, respectively. Besides, the selectivity ratio in series [3] was 15.4; in series [5], 9; in series [6] it was 20.9.

Take `COc1ccc(C(=O)Nc2ccccc2)cc1NC(=O)C1CCCC1`: the CC50 at 48 h in series [1] came to 459 µM. Besides, the half-inhibitory concentration (IC50) was 37.9 µM with Influenza A virus [2], more than 65.7 µM with Influenza B virus and more than 65.7 µM in the series on Influenza A virus [4]. Moreover, the selectivity ratio in series [3] worked out at 12.1.

As for `COc1ccc(C(=O)Nc2ccccc2)cc1NC(=O)C(C)F` (centres undefined), the CC50 at 48 h in series [1] is more than 632 µM. For the same molecule, the IC50 with Influenza A virus [2] was determined as 211 µM. In series [3], the selectivity ratio is more than 3.

As to `CCC(=O)Nc1cc(C(=O)Nc2ccc([N+](=O)[O-])cc2)ccc1OC`, the CC50 at 48 h in series [1] came to 307 µM. Besides, the IC50 in the series on Influenza A virus [2] was 26.3 µM; in the series on Influenza B virus it was 64.8 µM; in the series with Influenza A virus [4] it was more than 21.6 µM. The selectivity ratio in series [3] came out at 11.7; in series [5], 4.7.

Turning to `CCC(=O)Nc1cc(C(=O)Nc2ccccn2)ccc1OC`, the CC50 at 48 h in series [1] was more than 669 µM. Besides, in the series on Influenza A virus [2], the IC50 is 223 µM. In series [3], the selectivity ratio was more than 3.

As for `CCC(=O)Nc1cc(C(=O)N(C)c2ccccc2)ccc1OC`, the CC50 at 48 h in series [1] was 444 µM. Also, the IC50 in the series on Influenza A virus [2] stood at 101 µM. Besides, the selectivity ratio in series [3] came out at 4.4.

`COc1ccc(C(=O)N(C)c2ccccc2)cc1NC(=O)C(C)C`: in series [1], the CC50 at 48 h turned out to be 492 µM. Besides, the IC50 in the series on Influenza A virus [2] stood at 117 µM. Moreover, in series [3], the selectivity ratio amounted to 4.2.

For the molecule `CCC(=O)Nc1cc(C(=O)Nc2ccccc2)ccc1Cl`, the CC50 at 48 h in series [1] was found to be 530 µM. Moreover, in the series on Influenza A virus [2], the IC50 came to 153 µM. Also, in series [3], the selectivity ratio amounted to 3.5.

As to `CCC(=O)Oc1cc(C(=O)Nc2ccccc2)ccc1OC`, the CC50 at 48 h in series [1] was 518 µM. Further, in the series on Influenza A virus [2], the IC50 came out at 173 µM. Further, in series [3], the selectivity ratio came out at 3.

Turning to `COc1ccc(C(=O)Nc2ccccc2)cc1`, in series [1], the CC50 at 48 h was more than 880 µM. The IC50 in the series with Influenza A virus [2] was more than 293 µM.

Consider `COc1c(NC(=O)C(C)F)cccc1C(=O)Nc1ccccc1` (centres undefined), for which, in series [1], the CC50 at 48 h is more than 632 µM. Also, the IC50 with Influenza A virus [2] is more than 211 µM.

Consider `COc1cc(NC(=O)C(C)F)cc(C(=O)Nc2ccccc2)c1` (centres undefined), for which the CC50 at 48 h in series [1] was determined as 491 µM. For the same molecule, in the series with Influenza A virus [2], the IC50 worked out at 211 µM. For the same molecule, the selectivity ratio in series [3] was 2.3.

`COc1ccc(NC(=O)C(C)F)cc1C(=O)Nc1ccccc1` (centres undefined): the CC50 at 48 h in series [1] worked out at 272 µM. In addition, in the series with Influenza A virus [2], the IC50 was more than 70.2 µM.

Regarding `CC(F)C(=O)Nc1cccc(C(=O)Nc2ccccc2)c1` (centres undefined), in series [1], the CC50 at 48 h amounted to 578 µM. Also, in the series on Influenza A virus [2], the IC50 stood at 144 µM. Also, the selectivity ratio in series [3] was 4.

As to `CCC(=O)Nc1cc(S(=O)(=O)Nc2ccccc2)ccc1OC`, the CC50 at 48 h in series [1] is more than 599 µM. Besides, the IC50 in the series on Influenza A virus [2] was 48.4 µM; in the series on Influenza B virus it was more than 66.7 µM; with Influenza A virus [4], more than 66.7 µM. For the same molecule, the selectivity ratio in series [3] is more than 12.4.

For the molecule `CCC(=O)Nc1cc(NC(=O)c2ccccc2)ccc1OC`, the CC50 at 48 h in series [1] came out at 387 µM. Moreover, the IC50 with Influenza A virus [2] was found to be 74.5 µM. Besides, the selectivity ratio in series [3] worked out at 5.2.

On to `CCOC(=O)C1=C[C@@H](OC(CC)CC)[C@H](NC(C)=O)[C@@H](N)C1` [OSELTAMIVIR], for which the CC50 at 48 h in series [1] stood at 3070 µM. The IC50 in the series on Influenza A virus [2] is 2 µM; with Influenza A virus [4], more than 2440 µM. Further, the selectivity ratio in series [3] was 1540.

As for `NC(=O)c1ncn([C@@H]2O[C@H](CO)[C@@H](O)[C@H]2O)n1` [RIBAVIRIN], in series [1], the CC50 at 48 h came to 4770 µM. The figures for the concentration for half-maximal inhibition (IC50) in the series on Influenza A virus [2], in the series with Influenza B virus and with Influenza A virus [4] were 8.8 µM, 45.5 µM and 35.3 µM, respectively. Moreover, the values for the selectivity ratio in series [3], in series [5] and in series [6] were 542, 104 and 135, respectively.
